Experimental data published in ChEMBL document CHEMBL1154231, “Bioactive Nortriterpenoids from Schisandra grandiflora” (J Nat Prod, 2009).
≈ marks a conversion by molar mass, not a printed value.

Columns and labels:
[1] = test system: Human immunodeficiency virus 1; test: Antiviral activity against HIV1 infected in human C8166 cells assessed as inhibition of virus-induced cytopathic effect; type: functional, organism-based; conditions: Human immunodeficiency virus 1, C8166
How it was run: (§1)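 HIV-1-induced cytopathic effect inhibition in permanent human T-cell line C8166, giving EC50. Cytotoxicity to uninfected C8166 cells run in parallel by MTT, giving CC50. Selectivity index taken as CC50/EC50. AZT served as positive control.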

[2] = Selectivity index, ratio of CC50 for human C8166 cells to EC50 for HIV1; type: toxicity, cell-based; conditions: read-out: Ratio CC50/EC50; how it was run: as §1
K562 = test: Cytotoxicity against human K562 cells after 48 hrs by sulforhodamine B assay; type: functional, cell-based; conditions: K562, 48 h
HepG2 = test: Cytotoxicity against human HepG2 cells after 48 hrs by sulforhodamine B assay; type: functional, cell-based; conditions: HepG2, 48 h
[3] = Cytotoxicity against human C8166 cells by MTT assay; type: cell-based; how it was run: as §1

Row | Compound | EC50 [1] [µg/mL] | selectivity ratio [2] | IC50 (K562) [µg/mL] | IC50 (HepG2) [µg/mL] | CC50 [3] [µg/mL]
1 | C[C@@H]1C(=O)[C@@]2(C)CC[C@]34C[C@]56OC(=O)C[C@H]5O[C@@](C)(CO)[C@@H]6CC[C@@]3(O)C(=O)[C@@]3(O[C@@]5(C[C@H](C)C(=O)O5)[C@@H]1[C@H]32)O4 [SCHIGRANDILACTONE A] | 80.2 (≈ 143 µM) | 1.1 | 0.13 (≈ 0.232 µM) | 0.19 (≈ 0.339 µM) | 
2 | C[C@@H]1C(=O)[C@@]2(C)CC[C@]34C[C@]56OC(=O)C[C@H]5O[C@@](C)(CO)[C@@H]6C[C@@H]5O[C@@]53C(=O)[C@@]3(O[C@@]5(C[C@H](C)C(=O)O5)[C@@H]1[C@H]32)O4 [SCHIGRANDILACTONE B] | 20.8 (≈ 37.2 µM) | 4 | 3.19 (≈ 5.71 µM) | 0.2 (≈ 0.358 µM) | 
3 | C[C@@H]1C(=O)[C@@]2(C)CC[C@]34C[C@]56OC(=O)C[C@H]5O[C@@](C)(CO)[C@@H]6[C@@H](O)C[C@H]3C(=O)[C@]3(O4)O[C@@]4(C[C@H](C)C(=O)O4)[C@@H]1[C@H]32 [SCHIGRANDILACTONE C] | 5.1 (≈ 9.1 µM) | 12.7 |  |  | 
4 | Cc1cn([C@H]2C[C@H](N=[N+]=[N-])[C@@H](CO)O2)c(=O)[nH]c1=O [ZIDOVUDINE] |  |  |  |  | > 200
